Screening results as filed in PubChem BioAssay.
GalR3 antag: blocks the human galanin receptor 3; O60755; HEK293 GalR3-CNG cAMP membrane potential fluorescence; galR3 body fused to GalR1 C-terminus; inhibition, % at 3 µM; 360,000 tested, 0.44% active; AID 651719;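 active = inhibition above the screen-wide average plus 3 SD, cut at about 13% in these data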;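 also: forskolin and galanin both at EC90 stimulate the cells; cAMP rise reported by CNG channel membrane potential dye signal; 0% = forskolin plus galanin with DMSO and 100% = forskolin alone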
Target sequence (O60755 1-299 limits assumed): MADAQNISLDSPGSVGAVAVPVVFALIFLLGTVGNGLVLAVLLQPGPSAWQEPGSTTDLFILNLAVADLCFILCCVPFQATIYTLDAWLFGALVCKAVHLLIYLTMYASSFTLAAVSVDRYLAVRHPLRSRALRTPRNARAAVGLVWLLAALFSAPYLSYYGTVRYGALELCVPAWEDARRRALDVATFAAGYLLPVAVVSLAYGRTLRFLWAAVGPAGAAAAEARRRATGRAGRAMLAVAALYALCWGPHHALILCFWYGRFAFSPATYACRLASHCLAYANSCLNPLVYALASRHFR
OX1R antag-1: human HCRTR1 antagonism; CHO/OX1R cells, Fluo-8 calcium fluorescence, orexin A; inhibition, % at 5 µM; 330,000 tested, 0.43% active;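 active = inhibition above its plate's threshold, mean inhibition of all tested compounds on the plate plus 3 SD, cut at about 37% in these data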;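 also: 0% = orexin A challenge wells and 100% = SB-334867-A antagonist wells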
Target sequence (O43613 whole entry, looked up): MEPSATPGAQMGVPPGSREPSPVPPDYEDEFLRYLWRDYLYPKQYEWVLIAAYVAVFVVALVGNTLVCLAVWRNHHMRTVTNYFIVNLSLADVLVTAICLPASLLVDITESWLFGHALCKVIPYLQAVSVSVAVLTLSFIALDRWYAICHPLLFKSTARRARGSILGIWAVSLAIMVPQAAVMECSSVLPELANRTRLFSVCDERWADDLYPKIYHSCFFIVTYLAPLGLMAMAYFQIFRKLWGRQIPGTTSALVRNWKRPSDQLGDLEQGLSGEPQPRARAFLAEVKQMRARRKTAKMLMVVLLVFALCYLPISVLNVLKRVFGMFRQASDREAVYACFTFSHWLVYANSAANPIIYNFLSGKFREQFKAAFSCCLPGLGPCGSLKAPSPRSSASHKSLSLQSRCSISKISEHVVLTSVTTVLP
OX1R antag-2: blocks the human orexin 1 receptor; 330,000 tested, 1.8% active; O43613; AID 485270; inhibition, % at 6.6 µM; OX1R-expressing cells, FRET antagonist read-out; in the data active = inhibition mostly above about 38%, no sharp cut-off; inactive = mostly below about 40%;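 also: 0% = agonist challenge alone and 100% = reference antagonist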
CHO parental Ca: counter-screen for OX1R antagonists: effect in parental CHO cells; parental CHO-K1, ATP-induced calcium, Fluo-8 fluorescence; inhibition, % at 5.6 µM; 330,000 tested, 0.63% active;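 active = inhibition above that plate's mean sample inhibition plus 3 SD, cut at about 26% in these data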;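 also: 0% = ATP-challenged DMSO wells and 100% = DMSO wells without ATP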
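Measured by: calcium-sensitive Fluo-8 fluorescence / Test system: CHO parental line / Controls: ATP-challenged DMSO wells low, unchallenged DMSO wells high / Measure: % inhibition / Compound: single nominal dose of 5.6 µM per compound / Replicates: single well per compound, no replicates / Reagent: ATP as calcium-mobilizing challenge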
GPR7 antag: antagonists of human GPR7 (neuropeptides B/W receptor 1). P48145. AID 1861. inhibition, % at 4.4 µM. GPR7-expressing cells, fluorescence antagonist assay. 290,000 tested, 1.1% active; in the data active = inhibition above about 16%, passing the limit was not always enough;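 also: cells stimulated with the agonist NPW; 0% = agonist with vehicle and 100% = vehicle without agonist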
OX1R Fluo8 conf: OX1R (human) antagonism, confirmed; 1,100 tested, 38% active; CHO/OX1R cells, orexin A calcium Fluo-8 fluorescence; AID 492963; shares compounds with OX1R antag-1; inhibition, % at 5 µM; in the data active = inhibition above about 29%;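 also: 0% = agonist challenge alone and 100% = reference antagonist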
CHO Ca counter: signal in parental CHO cells, OX1R antagonist counter-screen. shares compounds with OX1R antag-1. inhibition, % at 5.6 µM. parental CHO-K1, ATP-induced calcium, Fluo-8 fluorescence. 1,100 tested, 9.3% active. AID 492965;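 active = inhibition above a per-plate limit, the mean inhibition of that plate's test compounds plus 3 SD, cut at about 25% in these data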;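 also: 0% = ATP challenge with DMSO and 100% = DMSO without ATP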
OX1R HTRF conf: OX1R (human) antagonism, HTRF confirmed. 1,800 tested, 49% active. AID 492964. OX1R-expressing cells, HTRF antagonist assay. inhibition, % at 6.6 µM. shares compounds with OX1R antag-2; in the data active = inhibition above about 55%;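 also: CHO cells expressing OX1R stimulated with orexin A at about EC80; 0% = agonist challenge alone and 100% = reference antagonist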
CHO-K1 HTRF cnt: signal in parental CHO-K1 cells, OX1R antagonist counter-screen; 1,800 tested, 48% active; inhibition, % at 6.6 µM; shares compounds with OX1R antag-2; HTRF counterscreen; AID 493232; in the data active = inhibition above about 17%;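 also: 0% = agonist challenge with vehicle and 100% = vehicle alone without agonist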
GalR3 conf: GalR3 (human) antagonism, confirmation; shares compounds with GalR3 antag; HEK293 GalR3 CNG cAMP biosensor, membrane potential fluorescence; galR3 fused to GalR1 carboxy tail; challenged with forskolin and galanin at EC90; inhibition, % at 3 µM; 1,600 tested, 59% active; AID 652245;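 active = inhibition above the primary screen's cutoff, the mean inhibition of all screened compounds plus 3 SD, cut at about 13% in these data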;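 also: 0% = forskolin plus galanin and 100% = forskolin alone with DMSO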
HEK-CNG parental: acts as nonspecific agonist in parental HEK-CNG cells. AID 652268. 1,600 tested, 10% active. activation, % at 3 µM. HEK293-CNG parental cells, cAMP membrane potential fluorescence; normalised: DMSO wells 0%, forskolin wells 100%. shares compounds with GalR3 antag; in the data active = activation above about 1.3%
* = called active by the depositor; · = not tested or not shown. Only some compounds are listed: those with a hit (about 3.1% of all), similar ones and a draw of the others.

SMILES	GalR3 antag	OX1R antag-1	OX1R antag-2	CHO parental Ca	GPR7 antag	OX1R Fluo8 conf	CHO Ca counter	OX1R HTRF conf	CHO-K1 HTRF cnt	others
COc1ccc(NCc2nnc(SCC(=O)Nc3ccccc3)n2C)cc1	·	-9.8	10.7	-7.0	-4.3	·	·	·	·	GalR3 conf=-0.6;HEK-CNG parental=-0.1
Nc1c(C(=O)c2ccc(Br)s2)oc2ccccc12	-5.3	26.9	76.8*	-24.3	-16.3	14.5	-1.7	57.3*	5.5
CCc1sc(C(=O)Nc2ccc3nc(C)sc3c2)cc1C	1.7	64.9*	81.4*	-23.3	·	52.8*	-21.1	89.9*	16.4
C=CCSc1nnc(-c2cc3c(s2)-c2ccccc2CC3)o1	2.6	33.5	55.4	0.0	-13.0	-1.0	-6.3	·	·
CCn1c(SCC(=O)Nc2ccc3c(c2)c2ccccc2n3CC)nnc1-c1cnccn1	-1.3	90.6*	89.4*	-17.4	-9.8	67.6*	-14.6	92.1*	9.3
O=C(O)c1ccccc1Nc1ccc2nonc2c1[N+](=O)[O-]	-9.2	·	·	·	0.3	·	·	·	·
O=C(Nc1ccc2nsnc2c1)c1cccs1	-1.4	-13.4	19.5	-6.4	-14.5	·	·	·	·
COc1ccc(OCC(=O)NNC(=O)c2ccccc2OCc2c(C)noc2C)cc1	1.3	-18.0	22.3	-14.7	·	·	·	·	·
COCCCN1C(=O)c2ccc(C(=O)OCC(=O)N(C)c3ccccc3)cc2C1=O	·	-29.1	29.6	-2.9	-18.0	·	·	·	·	GalR3 conf=-0.6;HEK-CNG parental=-0.1
O=C(NC(Nc1ncc(S(=O)(=O)c2ccc([N+](=O)[O-])cc2)s1)(C(F)(F)F)C(F)(F)F)c1ccc(Cl)cc1	72.7*	38.0	119.6*	23.4	14.2	30.1*	65.0*	57.8*	35.7*	GalR3 conf=40.7*;HEK-CNG parental=-0.1
O=C(Cn1c(-c2ccccc2)c[n+]2ccsc12)c1ccc(Br)cc1	1.9	-12.0	3.0	-11.1	-8.7	·	·	·	·
COC(=O)[C@]12C[C@H](CC(=O)N3CCSCC3)C(=O)N(Cc3ccccc3)C1=C[C@H](C(C)(C)C)O[C@@H]2C	-6.6	·	·	·	·	·	·	·	·
Cc1c(Cl)cccc1NC(=O)N1CCCN(c2nc(-c3ccccc3)ns2)CC1	33.8*	34.3	79.8*	28.9	12.0	27.5	22.3	53.1	6.6	GalR3 conf=98.9*;HEK-CNG parental=-0.5
Cc1cc(=O)n2nc(N3CCCC(C(=O)NCc4ccccc4C)C3)sc2n1 (stereo unspecified)	·	-16.8	10.0	-10.1	0.0	·	·	·	·
CC1CCC/C(=N\NC(=S)Nc2ccccc2)C1 (stereo unspecified)	-0.3	33.1	10.5	-9.6	-5.8	-2.0	-8.2	·	·
CCN(CC(=O)Nc1cccc(S(=O)(=O)N(C)c2ccccc2)c1)Cc1ccccc1	-1.6	77.5*	28.2*	14.7	·	19.4	-9.4	54.0	3.3
COc1ccc(CC(=O)NCc2nn(-c3ccccc3)nc2C)cc1OC	1.5	-29.6	12.9	-26.4	-15.5	·	·	·	·
CC(C)(C)OC(=O)NCCCCCNC(=O)c1nc[nH]c1C(=O)NCCCCCNC(=O)OC(C)(C)C	-5.6	-4.8	10.8	-9.4	·	·	·	·	·
O=C(CSc1cn(CCNC(=O)c2ccc3ccccc3c2)c2ccccc12)NCc1ccco1	·	22.3	28.6	12.6	-12.6	1.8	-10.8	·	·
Cc1ccn2cc(C(=O)Nc3ccc4c(c3)OCCO4)nc2c1	-2.4	39.6	87.6*	-23.8	-12.4	9.5	-1.3	74.5*	8.9
COc1ccccc1/C=C/C(=O)Nc1nc(N)n(-c2ccccc2)n1	-1.4	-12.8	10.2	-4.2	-10.1	·	·	·	·
O=C1C(=O)N(c2ccccn2)C(c2cccc(F)c2)/C1=C(/O)c1ccccc1 (stereo unspecified)	·	-15.9	1.7	-5.0	-5.5	·	·	·	·
COC(=O)[C@@]12C[C@@H](CC(=O)NCC34CC5CC(CC(C5)C3)C4)C(=O)N(Cc3ccco3)C1=CCC(C)(C)C2	-8.6	·	·	·	·	·	·	·	·
Cc1cccc(-c2cc3nc(-c4ccccc4)cc(N4CCC5(CC4)OCCO5)n3n2)c1	-5.0	47.3*	63.7*	-24.5	-6.0	25.0	-7.5	69.5*	5.4
COC(=O)c1sc(NC(=O)c2cc3c(s2)CCCC3)nc1C	-8.2	58.0*	89.3*	-20.3	10.9	26.6	-17.4	98.4*	-0.9
SMILES	GalR3 antag	OX1R antag-1	OX1R antag-2	CHO parental Ca	GPR7 antag	OX1R Fluo8 conf	CHO Ca counter	OX1R HTRF conf	CHO-K1 HTRF cnt	others
COc1ccc(-c2csc(NC(=O)c3cc(C)oc3C)n2)cc1OC	-4.2	31.4	64.2*	7.8	-4.0	4.8	-14.1	69.3*	10.6
CCn1c(O)c(N=NC(=O)CNc2ccc(C)cc2)c2ccccc21	-5.5	-22.9	27.9	-17.1	3.4	·	·	·	·
CCn1nc(C(=O)Nc2cccc3ccccc23)c(Cl)c1Cl	-0.5	34.9	19.5	-25.0	-2.2	-12.0	-21.4	·	·
O=C(CSc1nnc(Cn2nnc3ccccc32)o1)N(Cc1ccc(F)cc1)c1ccccc1	92.5*	79.1*	77.6*	10.3	20.4	50.5*	61.4*	70.3*	2.9	GalR3 conf=114.2*;HEK-CNG parental=0.1
CCN(CC)C(=O)CSc1nc2c(sc(=S)n2-c2ccccc2OC)c(=O)n1-c1ccccc1	-8.3	31.4	75.7*	-35.7	1.5	38.5*	-8.2	69.2*	0.6
COc1ccc(NS(=O)(=O)c2ccc(N3CCCCC3)c(N)c2)cc1	82.2*	62.2*	15.8	11.8	·	20.3	65.1*	·	·	GalR3 conf=104.8*;HEK-CNG parental=-0.6
CC(C)C(NC(=O)Cc1ccccc1)C(=O)N1CCN(c2cccc(Cl)c2)CC1 (stereo unspecified)	43.6*	40.9*	22.1	5.0	·	20.9	19.4	·	·	GalR3 conf=0.3;HEK-CNG parental=-0.3
COc1ccc(CNC(=O)C2CCN(S(=O)(=O)c3c(C)noc3/C=C/N(C)C)CC2)cc1	·	2.8	10.9	2.0	-2.4	·	·	·	·
CSC1=NSC2=NC(=O)/C(=C/c3coc4ccccc4c3=O)C(=N)N12	-4.7	65.9*	77.7*	47.2	6.8	26.6	15.1	39.4	-7.2
COc1ccc(-c2ocnc2C(=O)NCc2nn(-c3ccccc3)nc2C)cc1	18.9*	37.6	24.6	24.5	-4.2	8.3	29.2*	·	·	GalR3 conf=84.4*;HEK-CNG parental=0.5
COc1ccc(/C=c2\s/c(=C/C(=O)c3ccc(C)cc3)[nH]c2=O)c(OC)c1	-2.8	47.1*	78.6*	8.6	2.2	28.5	1.7	93.1*	9.6
COc1ccc2[nH]cc(/C=C/C(=O)c3ccccc3)c2c1	-3.0	34.3	59.2*	-27.5	-2.1	16.9	-3.9	40.9	9.7
